In ChEMBL document CHEMBL4033778, “Species-Selective Pyrimidineamine Inhibitors of Trypanosoma brucei S-Adenosylmethionine Decarboxylase” (J Med Chem, 2018):
Calls of active or inactive are those of the source. No cut-off for these calls is given here.

Experiments:
[1] = biological target: T1, S-adenosylmethionine decarboxylase proenzyme (Trypanosoma brucei brucei) (UniProt P50244); test: Inhibition of AdoMetDC in bloodstream form Trypanosoma brucei brucei Lister 427 assessed as increase in prozyme level at 1.5 times EC50 after 24 hrs by Western blot method
T1 sequence (whole entry): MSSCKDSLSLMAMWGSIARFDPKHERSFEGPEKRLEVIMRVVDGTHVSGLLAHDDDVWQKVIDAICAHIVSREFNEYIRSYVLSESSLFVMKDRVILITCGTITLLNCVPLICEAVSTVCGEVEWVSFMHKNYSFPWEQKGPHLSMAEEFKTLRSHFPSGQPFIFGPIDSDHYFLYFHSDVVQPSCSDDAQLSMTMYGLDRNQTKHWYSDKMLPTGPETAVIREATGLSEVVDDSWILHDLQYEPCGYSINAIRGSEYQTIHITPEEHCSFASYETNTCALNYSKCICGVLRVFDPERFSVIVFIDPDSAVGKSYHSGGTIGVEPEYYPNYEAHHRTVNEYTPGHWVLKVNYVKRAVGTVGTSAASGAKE

[2] = Inhibition of recombinant Trypanosoma brucei N-terminal His6-tagged AdoMetDC/prozyme hetrodimer expressed in Escherichia coli BL21/DE3 cells at pH 7.2 by RapidFire-MS-based enzyme activity assay
[3] = biological target: T2, S-adenosylmethionine decarboxylase proenzyme (Homo sapiens, UniProt P17707); test: Inhibition of recombinant human N-terminal His6-tagged AdoMetDC expressed in Escherichia coli BL21/DE3 cells at pH 7.2 by RapidFire-MS-based enzyme activity assay
T2 sequence (P17707 whole entry): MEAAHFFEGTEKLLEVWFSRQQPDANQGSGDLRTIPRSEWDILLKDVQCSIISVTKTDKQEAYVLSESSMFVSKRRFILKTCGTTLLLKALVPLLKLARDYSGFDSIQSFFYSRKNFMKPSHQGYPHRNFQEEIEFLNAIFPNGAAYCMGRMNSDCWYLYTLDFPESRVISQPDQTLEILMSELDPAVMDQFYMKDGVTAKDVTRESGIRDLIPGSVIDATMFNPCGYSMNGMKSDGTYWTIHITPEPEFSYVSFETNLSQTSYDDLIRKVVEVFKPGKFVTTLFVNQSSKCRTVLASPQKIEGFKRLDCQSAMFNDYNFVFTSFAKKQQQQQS

[4] = biological target: T3, S-adenosylmethionine decarboxylase proenzyme (Homo sapiens) (UniProt P17707); test: Inhibition of recombinant human N-terminal His6-tagged AdoMetDC expressed in Escherichia coli BL21/DE3 cells at 180 uM at pH 7.2 by RapidFire-MS-based enzyme activity assay
T3 sequence (whole entry): T2 sequence (P17707 whole entry)

[5] = tested on: Liver; test: Metabolic stability in CD-1 mouse pooled liver microsomes at 1 uM in presence of NADPH measured up to 30 mins by LC-MS/MS method; type: ADME, microsome; conditions: 0.5 h
[6] = Inhibition of recombinant Trypanosoma brucei N-terminal His6-tagged AdoMetDC/prozyme hetrodimer expressed in Escherichia coli BL21/DE3 cells at pH 6.8 by RapidFire-MS-based enzyme activity assay
[7] = tested on: human MDR1 (P-gp); test: Apparent permeability from basolateral side to apical side in MDCK2 harboring human MDR1 cells in absence of Pgp inhibitor GF120918 at 10 to 20 uM after 60 mins by LC-MS/MS method; type: ADME, cell-based, Canis lupus familiaris, MDCK-II; conditions: dog, MDCK-MDR1
Outline: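 MDCKII-hMDR1 monolayer permeability measured with or without Pgp inhibitor GF120918.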

[8] = Inhibition of recombinant Trypanosoma brucei N-terminal His6-tagged AdoMetDC/prozyme hetrodimer expressed in Escherichia coli BL21/DE3 cells at pH 7.7 by RapidFire-MS-based enzyme activity assay
[9] = tested on: Trypanosoma brucei; test: Ratio of IC50 for recombinant Trypanosoma brucei N-terminal His6-tagged AdoMetDC/prozyme hetrodimer expressed in Escherichia coli BL21/DE3 cells at pH 7.7 to IC50 for recombinant Trypanosoma brucei N-terminal His6-tagged AdoMetDC/prozyme hetrodimer expressed in Escherichia coli BL21/DE3 cells at pH 6.8
[10] = tested on: Liver; test: Metabolic stability in mixed gender human pooled liver microsomes at 1 uM in presence of NADPH measured up to 30 mins by LC-MS/MS method; type: ADME, microsome; conditions: 0.5 h
[11] = Competitive inhibition of recombinant Trypanosoma brucei N-terminal His6-tagged AdoMetDC/prozyme hetrodimer expressed in Escherichia coli BL21/DE3 cells using S-adenosyl-L-methionine as substrate preincubated for 30 mins followed by substrate addition measured every 5 mins by double-reciprocal Lineweaver-Burk plot analysis
[12] = tested on: Trypanosoma brucei; test: Reversible inhibition of recombinant Trypanosoma brucei N-terminal His6-tagged AdoMetDC/prozyme hetrodimer expressed in Escherichia coli BL21/DE3 cells using S-adenosyl-L-methionine as substrate preincubated for 30 mins followed by 100 fold dilution and substrate addition measured every 5 mins by RapidFire-mass spectrometry
[13] = tested on: Trypanosoma brucei brucei; test: Antitrypanosomal activity against bloodstream form Trypanosoma brucei brucei Lister 427 after 48 hrs by CellTiter-Glo assay; type: functional; conditions: Lister 427, 48 h
Outline: (§1)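 Bloodstream-form parasites grown in HMI-19 with fetal bovine serum, exposed 48 h to a 3-fold serial dilution (0.0038–25 μM or 0.015–100 μM final; 0.1% DMSO vehicle). Cell density read by ATP bioluminescence (CellTiter-Glo). Triplicate; EC50 from normalized response vs log concentration fit, bottom fixed at 0, Hill slope fixed at –8 when curve steepness gave ambiguous fit. Percent inhibition given at top concentration when <50%.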

[14] = tested on: Trypanosoma brucei; test: Inhibition of recombinant Trypanosoma brucei N-terminal His6-tagged AdoMetDC/prozyme hetrodimer expressed in Escherichia coli BL21/DE3 cells at 180 uM at pH 7.2 by RapidFire-MS-based enzyme activity assay
Outline: (§2)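 Steady-state decarboxylation of S-adenosyl-L-methionine by purified TbAdoMetDC/prozyme at pH 7.2; decarboxylated AdoMet product read by RapidFire–MS. Inhibitor added from DMSO to 2% final DMSO. Percent inhibition reported at the top tested concentration when mean inhibition stayed below 50%; triplicate.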

[15] = tested on: Trypanosoma brucei brucei; test: Antitrypanosomal activity against blood stream form Trypanosoma brucei brucei Lister 427 at 25 uM after 48 hrs by CellTiter-Glo assay; type: functional; outline: as §1
[16] = Selectivity ratio of IC50 for recombinant human N-terminal His6-tagged AdoMetDC expressed in Escherichia coli BL21/DE3 cells to IC50 for recombinant Trypanosoma brucei N-terminal His6-tagged AdoMetDC/prozyme hetrodimer expressed in Escherichia coli BL21/DE3 cells
Outline: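 Both enzymes assayed at pH 7.2 by RapidFire–MS, monitoring decarboxylated AdoMet. Inhibitor run as a 3-fold dilution series from 0.01 to 180 μM final, with 2% DMSO final. Data normalized to 0.5 μM Genz-644131 as full inhibition. IC50 fitted with bottom fixed at 0 and Hill slope fixed at −1, triplicate. Ratio is human IC50 over parasite IC50.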

[17] = tested on: Trypanosoma brucei; test: Inhibition of recombinant Trypanosoma brucei N-terminal His6-tagged AdoMetDC/prozyme hetrodimer expressed in Escherichia coli BL21/DE3 cells at 21 uM at pH 7.2 by RapidFire-MS-based enzyme activity assay; outline: as §2
[18] = biological target: T3, S-adenosylmethionine decarboxylase proenzyme (Homo sapiens); test: Inhibition of recombinant human N-terminal His6-tagged AdoMetDC expressed in Escherichia coli BL21/DE3 cells at 63 uM at pH 7.2 by RapidFire-MS-based enzyme activity assay
[19] = tested on: Trypanosoma brucei brucei; test: Antitrypanosomal activity against blood stream form Trypanosoma brucei brucei Lister 427 at 100 uM after 48 hrs by CellTiter-Glo assay; type: functional; outline: as §1
[20] = tested on: Trypanosoma brucei; test: Inhibition of recombinant Trypanosoma brucei N-terminal His6-tagged AdoMetDC/prozyme hetrodimer expressed in Escherichia coli BL21/DE3 cells at 63 uM at pH 7.2 by RapidFire-MS-based enzyme activity assay; outline: as §2

IC50 [3] [µM]	Compound	IC50 [2] [µM]	Activity [15] [%]	also measured
> 180	Nc1nc(Cl)cc(Nc2cc(Cl)cc(Cl)c2)n1	> 180		inhibition [1]: inactive
	Cc1cc(Nc2cc(Cl)cc(Cl)c2)nc(N)n1	3.7		inhibition [1]: Active; inhibition [4]: 27%; Stability [5]: Unstable; IC50 [6]: 0.5 µM; Papp B→A at 1 h, up to 20 µM [7]: 13.5 ×10⁻⁶ cm/s; IC50 [8]: 30 µM; Ratio IC50 [9]: 60; Stability [10]: Unstable; Ki [11]: 2.6 µM; inhibition [12]: Active
	Cc1cc(Nc2cc(Cl)cc(-c3ccoc3)c2)nc(N)n1	7.4		inhibition [4]: 30%; IC50 [13]: 7.1 µM
> 180	Cc1cc(Nc2ccc(Cl)cc2Cl)nc(N)n1	> 180	28	
	Cc1cc(Nc2cc(Cl)c(F)c(Cl)c2)nc(N)n1	1.5		Ratio IC50 [16]: > 100
	C=CCOc1cc(Br)cc(Nc2cc(C)nc(N)n2)c1	4.5		inhibition [4]: 28%; IC50 [13]: 4.4 µM
> 180	Cc1cc(Nc2ccc(Br)cc2F)nc(N)n1	> 180	25	
> 180	Cc1cc(Nc2cc(C(F)(F)F)ccc2Cl)nc(N)n1	199	28	
> 180	Nc1cc(Nc2cc(Cl)cc(Cl)c2)nc(N)n1	48		IC50 [6]: 5.8 µM
> 180	Cc1cc(Nc2ccc(Cl)cc2)nc(N)n1	> 180	28	
	Cc1cc(Nc2cc(Br)cc(Br)c2)nc(N)n1	1.9		inhibition [4]: 31%; Ratio IC50 [16]: > 100
	Cc1cc(Nc2cc(Cl)cc(-c3ccccc3)c2)nc(N)n1	3.3		inhibition [18]: 30%
> 180	Nc1nccc(Nc2cc(Cl)cc(Cl)c2)n1	13		inhibition [1]: Active
> 180	Cc1cc(Nc2cc(Cl)cc(Cl)c2O)nc(N)n1	37		Activity [19]: 26%
> 180	Cc1cc(Nc2cc(Cl)ccc2Cl)nc(N)n1	115	23	
> 180	Cc1cc(Nc2cc(Cl)ccc2C)nc(N)n1	> 180	28	
> 180	Cc1cc(Nc2cccc(Cl)c2C)nc(N)n1	> 180	29	
> 180	Cc1cc(Nc2cccc(Cl)c2Cl)nc(N)n1	137	27	
> 180	Cc1cc(Nc2cc(Cl)cc(-c3ccc(F)c(Cl)c3)c2)nc(N)n1	157		IC50 [13]: 3.2 µM
> 180	Cc1cc(Nc2cc(Cl)cc(Cl)c2)ncn1	> 180		inhibition [1]: inactive

Compound	IC50 [3] [µM]	IC50 [2] [µM]	Activity [15] [%]	also measured
Cc1cc(Nc2ccc(F)c(F)c2)nc(N)n1	> 180		25	inhibition [14]: 33%
Cc1cc(Nc2cc(Br)cc(OCC(F)(F)F)c2)nc(N)n1	44	1.6		Ratio IC50 [16]: 27
Nc1nc(Nc2cc(Cl)cc(Cl)c2)cc(-c2ccccc2)n1	> 21			inhibition [17]: 24%
Cc1cc(Nc2cc(Cl)cc(-c3cncs3)c2)nc(N)n1	> 21			inhibition [17]: 42%
CC(=O)c1ccc(-c2cc(Cl)cc(Nc3cc(C)nc(N)n3)c2)cc1	> 21			inhibition [17]: 28%
Cc1cc(Nc2cc(Cl)cc(-c3cc4ccccc4o3)c2)nc(N)n1	> 63			inhibition [20]: 23%
